Experimental data from PMC4254804 (Nature communications, 2014).

Molecular target: TopBP1 (Homo sapiens, UniProt Q92547)
Type: biochemical
Method in brief: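 E. coli BL21-expressed (0.1 mM IPTG) TopBP1-BRCT7/8, GST cleaved off with PreScission, 2 μg preincubated with compound in NETN-A (50 mM NaCl, 1 mM EDTA, 20 mM Tris, 0.5% NP-40), 3 h, 4°C, rotating. Then 2 μg biotin-pS1159 peptide (non-phospho peptide control; streptavidin-Sepharose) or GST-p53-DBD (GST control; glutathione-Sepharose) added, 3 h, 4°C. Six NETN-B washes; SDS-PAGE, anti-TopBP1 immunoblot.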

TopBP1, sequence (Q92547 1264-1493 limits assumed): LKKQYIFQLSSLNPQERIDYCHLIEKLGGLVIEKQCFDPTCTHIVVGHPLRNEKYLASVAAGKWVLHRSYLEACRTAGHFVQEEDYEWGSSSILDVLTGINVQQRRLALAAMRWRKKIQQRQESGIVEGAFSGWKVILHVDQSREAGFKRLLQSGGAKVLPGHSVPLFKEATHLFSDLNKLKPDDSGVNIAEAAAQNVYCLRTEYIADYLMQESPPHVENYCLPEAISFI

SMILES: O=C(O)CN(CC(=O)O)Cc1cc2c(cc1O)Oc1cc(O)c(CN(CC(=O)O)CC(=O)O)cc1C21OC(=O)c2ccccc21 [calcein]
- Pulldown competition with purified proteins: biotin-pS1159 peptide streptavidin: submicromolar
